Laboratory results taken from article PMC2213596 (The Journal of Cell Biology, 2008).

What was measured:
[1] = system: cytochrome c release from MEF mitochondria; assay: in vitro cytochrome c release assay; assay type: cell-based, mouse; settings: 5 μM ABT-737, 30°C, 1 h
MEFs [2] = assay: short-term killing assay with ABT-737; assay type: cell-based, mouse
How it was run: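 Constructs in pMIG (MSCV-IRES-GFP) were packaged in transiently transfected ecotropic Phoenix cells. Filtered supernatants were spin-inoculated onto FDC-P1 cells or SV40 large T-immortalized MEFs. ABT-737 was added immediately after spin inoculation. Viability was the fraction of GFP+ cells excluding 5 μg/ml PI, read by flow cytometry 30 h or at indicated times after transduction. MEF dose-response used stably infected lines given 0–10 μM ABT-737 for 24 h.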

primary thymocytes = assay: ionomycin-induced killing, cell viability; assay type: cell-based, mouse; settings: 1 μg/ml ionomycin
How it was run: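 Thymocytes came from bim+/+ or bim−/− mice. They were treated with 1 μg/ml ionomycin for 0–24 h. Viability was scored by flow cytometry as propidium iodide-excluding cells. Values are means ± SD of three experiments.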

[3] = system: Mcl-1 in primary thymocytes; assay: Mcl-1 levels by Western blotting after ionomycin; assay type: cell-based, mouse; settings: with 50 μM qVD-OPH
How it was run: (§1)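 Cells were cultured with 50 μM qVD-OPH to block caspase cleavage of Mcl-1. For 2, MCF-7 cells were given 1.5 μM thapsigargin for up to 48 h. For 1, primary bim+/+ mouse thymocytes were given 1 μg/ml ionomycin. Cells were lysed in 1% (vol/vol) Triton X-100 buffer. Western blots were probed with rat monoclonal anti-Mcl-1 (19C4-15) and anti-Bim, then reprobed for HSP70 as loading control.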

MCF-7 cells = assay: thapsigargin-induced apoptosis, cell viability; assay type: cell-based; settings: 1.5 μM thapsigargin, 0–48 h
How it was run: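 Wild-type MCF-7 cells and a subclone stably expressing Bim shRNA were treated with 1.5 μM thapsigargin for 0–48 h. Survival was measured by flow cytometry as propidium iodide exclusion. Values are means ± SD of three experiments.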

Mcl-1 in MCF-7 cells = assay: Mcl-1 levels by Western blotting after thapsigargin; assay type: cell-based; settings: up to 48 h, with 50 μM qVD-OPH
How it was run: as §1

MEFs [4] = assay: long-term tolerance assay; assay type: cell-based, mouse; settings: wild-type MEFs; retroviral expression linked to GFP through IRES; ∼40 d
How it was run: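 SV40-immortalized MEF lines stably expressing BH3-only constructs from pMIG (GFP via IRES) were grown without selection. They were harvested every 3 or 4 d over 38 d. At each time point, flow cytometry measured the proportion of GFP+ cells that excluded propidium iodide.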

## CN(C)CC[C@H](CSc1ccccc1)Nc1ccc(S(=O)(=O)NC(=O)c2ccc(N3CCN(Cc4ccccc4-c4ccc(Cl)cc4)CC3)cc2)cc1[N+](=O)[O-] [ABT-737]
[1]; mitochondria from BimS2A-expressing cells
  cytochrome c release: significant release
[1]; mitochondria from BimS4E-expressing cells
  cytochrome c release: No cytochrome c release
MEFs [2]; 1 μM ABT-737, MEFs expressing BimS2A, Noxa or BimSNoxaBH3
  time to maximal cell death: 4 to 6 h
MEFs [2]; ABT-737 with BimS2A expression
  killing of MEFs lacking Bim and Bid: able to synergize and kill
MEFs [2]; BimS2A/ABT-737 combination
  killing of bax−/− and bak−/− MEFs: able to kill
MEFs [2]; MEFs expressing BimS2A, BimSNoxaBH3 or Noxa, 24 h, 0–10 μM ABT-737
  viability of MEFs expressing Mcl-1–selective BH3-only proteins: efficiently kill cells

## C[C@H](CCC(=O)O)C[C@H](C)C[C@H](C)C(=O)/C=C(\O)[C@H](C)C[C@H](C)C/C=C/[C@@H](C)[C@@H](O)[C@@H](C)[C@@H](O)C[C@@H]1CC[C@@](C)([C@H]2CC[C@@](C)([C@@H](C)O)O2)O1 [ionomycin]
Primary thymocytes; 0–24 h
  killing of Bim-deficient thymocytes: attenuates
Primary thymocytes; 0–24 h, three experiments
  death of wild-type thymocytes: significant death
[3]
  Mcl-1 levels after treatment: did not significantly change

## CC(C)[C@H](NC(=O)c1ccc2ccccc2n1)C(=O)N[C@@H](CC(=O)O)C(=O)COc1c(F)cccc1F [qVD-OPH]
Primary thymocytes; 50 μM qVD-OPH, thymocytes
  effect on killing induced by ionomycin: significantly reduced the killing

## C/C=C(/C)C(=O)O[C@H]1C(C)=C2[C@H]([C@@H]1OC(=O)CCCCCCC)[C@@](C)(OC(C)=O)C[C@H](OC(=O)CCC)[C@@]1(O)[C@H]2OC(=O)[C@@]1(C)O [thapsigargin]
MCF-7 cells
  cell death of MCF-7 cells expressing Bim shRNA: relatively insensitive
MCF-7 cells; three experiments
  cell death of wild-type MCF-7 cells: Significant cell death
Mcl-1 in MCF-7 cells
  Mcl-1 levels over levels in untreated cells: up to twofold

B1: BimS2A: full-length BimS containing the L62A/F69A mutations, retrovirally expressed (protein)
chain: MAKQPSDVSSECDREGRQLQPAERPPQLRPGAPTSLQTEPQASMRQAEPADMRPEIWIAQEARRIGDEANAYYARRVFLNNYQAAEDHPRMVILRLLRYIVRLVWRMH
modifications: left off: HA, end not stated, kept
MEFs [4]
  viable cells that remained GFP+ve: progressive loss

B2: Bad: BH3-only protein targeting Bcl-xL, Bcl-w and Bcl-2, retrovirally expressed (protein, UniProt Q61337 1-204, looked up)
Bcl2-associated agonist of …: MGTPKQPSLAPAHALGLRKSDPGIRSLGSDAGGRRWRPAAQSMFQIPEFEPSEQEDASATDRGLGPSLTEDQPGPYLAPGLLGSNIHQQGRAATNSHHGGAGAMETRSRHSSYPAGTEEDEGMEEELSPFRGRSRSAPPNLWAAQRYGRELRRMSDEFEGSFKGLPRPKSAGTATQMRQSAGWTRIIQSWWDRNLGKGGSTPSQ
MEFs [4]
  viable cells that remained GFP+ve: > 80%

B3: Noxa: BH3-only protein preferentially binding Mcl-1, retrovirally expressed (protein, UniProt Q9JM54 1-103, looked up)
Phorbol-12-myristate-13-acetat …: MPGRKARRNAPVNPTRAELPPEFAAQLRKIGDKVYCTWSAPDITVVLAQMPGKSQKSRMRSPSPTRVPADLKDECAQLRRIGDKVNLRQKLLNLISKLFNLVT
MEFs [4]
  viable cells that remained GFP+ve: progressive loss
